# According to ChEMBL document CHEMBL5058577, “EUbOPEN Chemogenomics Library 2 (Multiplex)” (2022):
# Test system: HEK-293T
# Assay: Multiplex assay against HEK293T
# Type: toxicity, cell-based
# Settings: human
# In short: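 Tubulin, mitochondrial-mass and membrane-permeability phenotypes are per cents of healthy-nucleus cells. Cells were gated by CellPathfinder machine learning into Hoechst high-intensity objects or normal cells, normal cells into healthy, pyknosed or fragmented nuclei, and pyknosed cells into mitotic or apoptotic. Before that, live cells stained at seeding with Hoechst33342, BioTracker Green Microtubule Cytoskeleton Dye, MitoTracker Red and Annexin V Alexa Fluor 680 were imaged on a CQ1 microscope at 37°C and 5% CO2 after compound addition.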
# [1] = 12 h, 1 µM, compound concentration 1 uM, replicate 1
# [2] = 12 h, 1 µM, compound concentration 1 uM, replicate 2
# [3] = 12 h, 10 µM, compound concentration 10 uM, replicate 1
# [4] = 12 h, 10 µM, compound concentration 10 uM, replicate 2
# [5] = 24 h, 1 µM, compound concentration 1 uM, replicate 1
# [6] = 24 h, 1 µM, compound concentration 1 uM, replicate 2
# [7] = 24 h, 10 µM, compound concentration 10 uM, replicate 1
# [8] = 24 h, 10 µM, compound concentration 10 uM, replicate 2
# [9] = 48 h, 1 µM, compound concentration 1 uM, replicate 1
# [10] = 48 h, 1 µM, compound concentration 1 uM, replicate 2
# [11] = 48 h, 10 µM, compound concentration 10 uM, replicate 1
# [12] = 48 h, 10 µM, compound concentration 10 uM, replicate 2
smiles,measurement,setting,value
Cn1cc(C(=O)OCC2CCN(CCNS(C)(=O)=O)CC2)c2ccccc21,Population Apoptotic (%),[1],39%
same,Population Fragmented Nuclei (%),[1],5%
same,Population Healthy Nuclei (%),[1],83%
same,Population Hoechst High Intensity Objects (%),[1],7%
same,Population Membrane Permeable-Phenotype (%),[1],0%
same,Population Mitochondria Different-Phenotype (%),[1],35%
same,Population Mitotic Cells (%),[1],60%
same,Population Normal (%),[1],92%
same,Population Pyknosed Nuclei (%),[1],10%
same,Population Tubulin-Different-Phenotype (%),[1],22%
same,Total Cell Count,[1],466
same,Population Apoptotic (%),[2],56%
same,Population Fragmented Nuclei (%),[2],9%
same,Population Healthy Nuclei (%),[2],76%
same,Population Hoechst High Intensity Objects (%),[2],8%
same,Population Mitochondria Different-Phenotype (%),[2],62%
same,Population Mitotic Cells (%),[2],43%
same,Population Normal (%),[2],91%
same,Population Pyknosed Nuclei (%),[2],14%
same,Population Tubulin-Different-Phenotype (%),[2],28%
same,Total Cell Count,[2],248
same,Population Apoptotic (%),[3],47%
same,Population Fragmented Nuclei (%),[3],10%
same,Population Healthy Nuclei (%),[3],73%
same,Population Hoechst High Intensity Objects (%),[3],6%
same,Population Membrane Permeable-Phenotype (%),[3],0%
same,Population Mitochondria Different-Phenotype (%),[3],55%
same,Population Mitotic Cells (%),[3],52%
same,Population Normal (%),[3],93%
same,Population Pyknosed Nuclei (%),[3],15%
same,Population Tubulin-Different-Phenotype (%),[3],53%
same,Total Cell Count,[3],479
same,Population Apoptotic (%),[4],43%
same,Population Healthy Nuclei (%),[4],71%
same,Population Hoechst High Intensity Objects (%),[4],10%
same,Population Mitochondria Different-Phenotype (%),[4],73%
same,Population Mitotic Cells (%),[4],56%
same,Population Normal (%),[4],89%
same,Population Pyknosed Nuclei (%),[4],18%
same,Population Tubulin-Different-Phenotype (%),[4],47%
same,Total Cell Count,[4],393
same,Population Apoptotic (%),[5],29%
same,Population Fragmented Nuclei (%),[5],6%
same,Population Healthy Nuclei (%),[5],82%
same,Population Hoechst High Intensity Objects (%),[5],4%
same,Population Membrane Permeable-Phenotype (%),[5],1%
same,Population Mitochondria Different-Phenotype (%),[5],21%
same,Population Mitotic Cells (%),[5],70%
same,Population Normal (%),[5],95%
same,Population Pyknosed Nuclei (%),[5],10%
same,Population Tubulin-Different-Phenotype (%),[5],16%
same,Total Cell Count,[5],650
same,Population Apoptotic (%),[6],48%
same,Population Fragmented Nuclei (%),[6],12%
same,Population Healthy Nuclei (%),[6],76%
same,Population Hoechst High Intensity Objects (%),[6],5%
same,Population Membrane Permeable-Phenotype (%),[6],0%
same,Population Mitochondria Different-Phenotype (%),[6],42%
same,Population Mitotic Cells (%),[6],51%
same,Population Normal (%),[6],94%
same,Population Tubulin-Different-Phenotype (%),[6],17%
same,Total Cell Count,[6],283
same,Population Apoptotic (%),[7],35%
same,Population Fragmented Nuclei (%),[7],11%
same,Population Healthy Nuclei (%),[7],74%
same,Population Hoechst High Intensity Objects (%),[7],5%
same,Population Membrane Permeable-Phenotype (%),[7],1%
same,Population Mitochondria Different-Phenotype (%),[7],43%
same,Population Mitotic Cells (%),[7],64%
same,Population Normal (%),[7],94%
same,Population Pyknosed Nuclei (%),[7],13%
same,Population Tubulin-Different-Phenotype (%),[7],50%
same,Total Cell Count,[7],587
same,Population Apoptotic (%),[8],48%
same,Population Fragmented Nuclei (%),[8],10%
same,Population Healthy Nuclei (%),[8],79%
same,Population Hoechst High Intensity Objects (%),[8],6%
same,Population Membrane Permeable-Phenotype (%),[8],0%
same,Population Mitochondria Different-Phenotype (%),[8],56%
same,Population Mitotic Cells (%),[8],51%
same,Population Normal (%),[8],93%
same,Population Pyknosed Nuclei (%),[8],9%
same,Population Tubulin-Different-Phenotype (%),[8],37%
same,Total Cell Count,[8],491
same,Population Apoptotic (%),[9],25%
same,Population Fragmented Nuclei (%),[9],12%
same,Population Healthy Nuclei (%),[9],78%
same,Population Hoechst High Intensity Objects (%),[9],3%
same,Population Membrane Permeable-Phenotype (%),[9],1%
same,Population Mitochondria Different-Phenotype (%),[9],12%
same,Population Mitotic Cells (%),[9],74%
same,Population Normal (%),[9],96%
same,Population Pyknosed Nuclei (%),[9],8%
same,Population Tubulin-Different-Phenotype (%),[9],10%
same,Total Cell Count,[9],1090
same,Population Apoptotic (%),[10],44%
same,Population Fragmented Nuclei (%),[10],11%
same,Population Healthy Nuclei (%),[10],82%
same,Population Hoechst High Intensity Objects (%),[10],4%
same,Population Membrane Permeable-Phenotype (%),[10],3%
same,Population Mitochondria Different-Phenotype (%),[10],23%
same,Population Mitotic Cells (%),[10],55%
same,Population Normal (%),[10],95%
same,Population Pyknosed Nuclei (%),[10],6%
same,Population Tubulin-Different-Phenotype (%),[10],11%
same,Total Cell Count,[10],490
same,Population Apoptotic (%),[11],38%
same,Population Fragmented Nuclei (%),[11],16%
same,Population Healthy Nuclei (%),[11],77%
same,Population Hoechst High Intensity Objects (%),[11],6%
same,Population Membrane Permeable-Phenotype (%),[11],1%
same,Population Mitochondria Different-Phenotype (%),[11],31%
same,Population Mitotic Cells (%),[11],61%
same,Population Normal (%),[11],93%
same,Population Pyknosed Nuclei (%),[11],6%
same,Population Tubulin-Different-Phenotype (%),[11],28%
same,Total Cell Count,[11],883
same,Population Fragmented Nuclei (%),[12],13%
same,Population Healthy Nuclei (%),[12],79%
same,Population Hoechst High Intensity Objects (%),[12],4%
same,Population Membrane Permeable-Phenotype (%),[12],0%
same,Population Mitochondria Different-Phenotype (%),[12],37%
same,Population Normal (%),[12],95%
same,Population Tubulin-Different-Phenotype (%),[12],26%
same,Total Cell Count,[12],758
C[C@@H]1CC(=O)Nc2cccc(-c3ccc4c(c3)c(-c3cnn(C)c3)nn4C)c2N1,Population Apoptotic (%),[1],36%
same,Population Fragmented Nuclei (%),[1],7%
same,Population Healthy Nuclei (%),[1],76%
same,Population Hoechst High Intensity Objects (%),[1],7%
same,Population Membrane Permeable-Phenotype (%),[1],0%
same,Population Mitochondria Different-Phenotype (%),[1],51%
same,Population Mitotic Cells (%),[1],63%
same,Population Normal (%),[1],92%
same,Population Pyknosed Nuclei (%),[1],16%
same,Population Tubulin-Different-Phenotype (%),[1],39%
same,Total Cell Count,[1],305
same,Population Apoptotic (%),[2],60%
same,Population Fragmented Nuclei (%),[2],5%
same,Population Healthy Nuclei (%),[2],77%
same,Population Mitochondria Different-Phenotype (%),[2],65%
same,Population Mitotic Cells (%),[2],39%
same,Population Tubulin-Different-Phenotype (%),[2],26%
same,Total Cell Count,[2],349
same,Population Apoptotic (%),[3],49%
same,Population Fragmented Nuclei (%),[3],8%
same,Population Healthy Nuclei (%),[3],74%
same,Population Hoechst High Intensity Objects (%),[3],5%
same,Population Membrane Permeable-Phenotype (%),[3],0%
same,Population Mitochondria Different-Phenotype (%),[3],72%
same,Population Mitotic Cells (%),[3],50%
same,Population Normal (%),[3],94%
same,Population Pyknosed Nuclei (%),[3],17%
same,Population Tubulin-Different-Phenotype (%),[3],62%
same,Total Cell Count,[3],384
same,Population Apoptotic (%),[4],38%
same,Population Fragmented Nuclei (%),[4],5%
same,Population Healthy Nuclei (%),[4],77%
same,Population Hoechst High Intensity Objects (%),[4],12%
same,Population Mitochondria Different-Phenotype (%),[4],86%
same,Population Mitotic Cells (%),[4],62%
same,Population Normal (%),[4],87%
same,Population Pyknosed Nuclei (%),[4],16%
same,Population Tubulin-Different-Phenotype (%),[4],56%
same,Total Cell Count,[4],345
same,Population Apoptotic (%),[5],38%
same,Population Fragmented Nuclei (%),[5],10%
same,Population Healthy Nuclei (%),[5],74%
same,Population Hoechst High Intensity Objects (%),[5],7%
same,Population Membrane Permeable-Phenotype (%),[5],0%
same,Population Mitochondria Different-Phenotype (%),[5],37%
same,Population Mitotic Cells (%),[5],61%
same,Population Normal (%),[5],92%
same,Population Pyknosed Nuclei (%),[5],14%
same,Population Tubulin-Different-Phenotype (%),[5],20%
same,Total Cell Count,[5],395
same,Population Apoptotic (%),[6],50%
same,Population Fragmented Nuclei (%),[6],8%
same,Population Healthy Nuclei (%),[6],79%
same,Population Hoechst High Intensity Objects (%),[6],6%
same,Population Mitochondria Different-Phenotype (%),[6],48%
same,Population Mitotic Cells (%),[6],50%
same,Population Normal (%),[6],93%
same,Population Pyknosed Nuclei (%),[6],11%
same,Population Tubulin-Different-Phenotype (%),[6],16%
same,Total Cell Count,[6],422
same,Population Apoptotic (%),[7],43%
same,Population Fragmented Nuclei (%),[7],9%
same,Population Healthy Nuclei (%),[7],76%
same,Population Hoechst High Intensity Objects (%),[7],2%
same,Population Membrane Permeable-Phenotype (%),[7],0%
same,Population Mitochondria Different-Phenotype (%),[7],62%
same,Population Mitotic Cells (%),[7],56%
same,Population Normal (%),[7],97%
same,Population Pyknosed Nuclei (%),[7],13%
same,Population Tubulin-Different-Phenotype (%),[7],37%
same,Total Cell Count,[7],472
same,Population Apoptotic (%),[8],57%
same,Population Fragmented Nuclei (%),[8],8%
same,Population Healthy Nuclei (%),[8],72%
same,Population Hoechst High Intensity Objects (%),[8],5%
same,Population Mitochondria Different-Phenotype (%),[8],68%
same,Population Mitotic Cells (%),[8],42%
same,Population Normal (%),[8],94%
same,Population Pyknosed Nuclei (%),[8],19%
same,Population Tubulin-Different-Phenotype (%),[8],28%
same,Total Cell Count,[8],381
same,Population Apoptotic (%),[9],33%
same,Population Fragmented Nuclei (%),[9],11%
same,Population Healthy Nuclei (%),[9],80%
same,Population Hoechst High Intensity Objects (%),[9],1%
same,Population Membrane Permeable-Phenotype (%),[9],0%
same,Population Mitochondria Different-Phenotype (%),[9],23%
same,Population Mitotic Cells (%),[9],66%
same,Population Normal (%),[9],98%
same,Population Pyknosed Nuclei (%),[9],7%
same,Population Tubulin-Different-Phenotype (%),[9],13%
same,Total Cell Count,[9],627
same,Population Apoptotic (%),[10],30%
same,Population Fragmented Nuclei (%),[10],9%
same,Population Healthy Nuclei (%),[10],81%
same,Population Hoechst High Intensity Objects (%),[10],2%
same,Population Mitochondria Different-Phenotype (%),[10],30%
same,Population Mitotic Cells (%),[10],69%
same,Population Normal (%),[10],97%
same,Population Pyknosed Nuclei (%),[10],9%
same,Total Cell Count,[10],593
same,Population Apoptotic (%),[11],43%
same,Population Fragmented Nuclei (%),[11],13%
same,Population Healthy Nuclei (%),[11],80%
same,Population Hoechst High Intensity Objects (%),[11],4%
same,Population Membrane Permeable-Phenotype (%),[11],0%
same,Population Mitochondria Different-Phenotype (%),[11],44%
same,Population Mitotic Cells (%),[11],56%
same,Population Normal (%),[11],95%
same,Population Pyknosed Nuclei (%),[11],6%
same,Population Tubulin-Different-Phenotype (%),[11],16%
same,Total Cell Count,[11],636
same,Population Apoptotic (%),[12],42%
same,Population Fragmented Nuclei (%),[12],12%
same,Population Healthy Nuclei (%),[12],78%
same,Population Hoechst High Intensity Objects (%),[12],2%
same,Population Mitochondria Different-Phenotype (%),[12],53%
same,Population Mitotic Cells (%),[12],57%
same,Population Normal (%),[12],97%
same,Population Pyknosed Nuclei (%),[12],9%
same,Population Tubulin-Different-Phenotype (%),[12],20%
same,Total Cell Count,[12],521
